Assay results as given in ChEMBL document CHEMBL1177701, “Synthesis, biological evaluation, and structure-activity relationships of dithiolethiones as inducers of cytoprotective phase 2 enzymes” (J Med Chem, 2010).

What was measured:
Rattus norvegicus [1] = test: Ex vivo induction of NQO1 in Sprague-Dawley rat ileum at 7.5 umol/kg/day, po for 10 days measured on day 11 relative to control; type: functional
In short: (§1)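 Organs taken from the same rats used for the bladder study: female Sprague-Dawley, compound at 7.5 µmol/kg/day by gavage or soya oil for 10 days, killed on day 11. GI contents rinsed out under cold water and tissues stored at −80°C. Homogenized in 0.2% Triton X-100 and centrifuged. Supernatant NQO1 activity measured by the Ernster method, expressed as treated/control.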

Rattus norvegicus [2] = test: Ex vivo induction of NQO1 in Sprague-Dawley rat stomach at 7.5 umol/kg/day, po for 10 days measured on day 11 relative to control; type: functional; in short: as §1
Rattus norvegicus [3] = test: Ex vivo induction of GST in Sprague-Dawley rat bladder at 7.5 umol/kg/day, po for 10 days measured on day 11 relative to control; type: functional
In short: (§2)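 Female Sprague-Dawley rats, 6 per group, gavaged with compound at 7.5 µmol/kg/day or soya oil for 10 days and killed on day 11. Bladder homogenized in ice-cold 0.2% Triton X-100 and cleared by centrifugation. NQO1 activity measured by the Ernster method, GST by the Habig method. Reported as treated/control mean ± SEM, ANOVA with Student-Newman-Keuls test.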

Rattus norvegicus [4] = test: Ex vivo induction of NQO1 in Sprague-Dawley rat bladder at 7.5 umol/kg/day, po for 10 days measured on day 11 relative to control; type: functional; in short: as §2
Rattus norvegicus [5] = test: Ex vivo induction of NQO1 in Sprague-Dawley rat colon at 7.5 umol/kg/day, po for 10 days measured on day 11 relative to control; type: functional; in short: as §1
Rattus norvegicus [6] = test: Ex vivo induction of NQO1 in Sprague-Dawley rat duodenum at 7.5 umol/kg/day, po for 10 days measured on day 11 relative to control; type: functional; in short: as §1
Rattus norvegicus [7] = test: Ex vivo induction of NQO1 in Sprague-Dawley rat kidney at 7.5 umol/kg/day, po for 10 days measured on day 11 relative to control; type: functional; in short: as §1
Rattus norvegicus [8] = test: Ex vivo induction of NQO1 in Sprague-Dawley rat liver at 7.5 umol/kg/day, po for 10 days measured on day 11 relative to control; type: functional; in short: as §1
Rattus norvegicus [9] = test: Ex vivo induction of NQO1 in Sprague-Dawley rat lung at 7.5 umol/kg/day, po for 10 days measured on day 11 relative to control; type: functional; in short: as §1
Rattus norvegicus [10] = test: Ex vivo induction of NQO1 in Sprague-Dawley rat jejunum at 7.5 umol/kg/day, po for 10 days measured on day 11 relative to control; type: functional; in short: as §1
[11] = Dissociation constant, pKa of the compound; type: physicochemical

| SMILES | fold change (FC) (Rattus norvegicus [1]) | fold change (FC) (Rattus norvegicus [2]) | fold change (FC) (Rattus norvegicus [3]) | fold change (FC) (Rattus norvegicus [4]) | fold change (FC) (Rattus norvegicus [5]) | fold change (FC) (Rattus norvegicus [6]) | fold change (FC) (Rattus norvegicus [7]) | fold change (FC) (Rattus norvegicus [8]) | fold change (FC) (Rattus norvegicus [9]) | fold change (FC) (Rattus norvegicus [10]) | pKa [11] |
| --- | --- | --- | --- | --- | --- | --- | --- | --- | --- | --- | --- |
| S=c1ssc2c1CCC2 | 1.36 | 3.55 | 1.68 | 3.14 | 1.28 | 2.82 | 1.87 | 1.26 | 1.26 | 1.44 | – |
| S=c1ssc2c1CCCC2 | – | – | 1.05 | 1.46 | – | – | – | – | – | – | – |
| S=c1ssc2c1CCCCCC2 | – | – | 1.11 | 1.08 | – | – | – | – | – | – | – |
| Cc1c(S)ssc1=S | – | – | 1.08 | 1.29 | – | – | – | – | – | – | – |
| O=c1ssc2c1CCC2 | – | – | 1.11 | 1.24 | – | – | – | – | – | – | – |
| O=c1ccss1 | – | – | 1.01 | 1.26 | – | – | – | – | – | – | – |
| S=c1ssc2c1CCCCC2 | – | – | 1.14 | 1.2 | – | – | – | – | – | – | – |
| COC(=O)C1CCc2c1ssc2=S (centres undefined) | 1.07 | 1.98 | 2.31 | 4.39 | 1.07 | 1.14 | 1.76 | 1.1 | 1.08 | 1.11 | – |
| Cc1cssc1=S | – | – | 1.23 | 1.83 | – | – | – | – | – | – | – |
| COC(=O)c1c(C)ssc1=S | – | – | 1.24 | 1.24 | – | – | – | – | – | – | – |
| O=C(O)c1cc(=S)ss1 | – | – | 1.11 | 1.27 | – | – | – | – | – | – | 1.2 |
| S=c1ccss1 [DITHIOLETHIONE] | 1.76 | 5.31 | 1.7 | 2.78 | 1.81 | 5.6 | 1.82 | 1.3 | 1.37 | 2.31 | – |
